We go through 2 molecules from ChEMBL document CHEMBL3352791, “Thioaryl naphthylmethanone oxime ether analogs as novel anticancer agents” (J Med Chem, 2014).

As a reminder, the EC50 is the concentration at which the effect is half-maximal. The low end stands for greater potency, the high end for weaker potency. Usually IC50 stands for the point on the concentration scale where inhibition reaches its midpoint. High values mean lower potency, low ones higher potency.

In data set [1] the test system is Ishikawa. Nature of the data set: Antiproliferative activity against human ER-positive Ishikawa cells after 24 hrs by MTT assay. In kind it is functional, cell-based. As to conditions: ishikawa.
The nature of data set [2]: Antiproliferative activity against human DLD1 cells after 24 hrs by MTT assay. As to conditions: DLD-1, 24 h. It is filed as functional, cell-based. The gist of the method:
(§1)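 MTT viability: cells seeded at 1×10^4 per well in DMEM with 10% FBS, left to adhere overnight, then serum-starved 4 h. Compounds were given at a range of doses, with 0.1% DMSO vehicle as control. EC50 was taken from dose-response curves spanning 100nM-50µM. Data are mean ± SEM from at least three independent experiments.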

Data set [3] is described as follows: Antiproliferative activity against mouse NIH/3T3 cells after 24 hrs by MTT assay. It is filed as functional, cell-based. Conditions: NIH3T3, 24 h. The gist of the method: as §1
Background: Formazan colour is commonly taken as a measure of viable cells.

The test system of data set [4] is MCF7. The data set is described as follows: Cell cycle arrest in human […] MCF7 cells assessed as accumulation at S phase at 5 uM by propidium iodide staining by FACS analysis (reference value: 24.76%). In kind it is functional.
The subject of data set [5] is MDA-MB-231. Nature of the data set: Cell cycle arrest in human […] cells assessed as accumulation at G1 phase at 7.5 uM by propidium iodide staining by FACS analysis (reference value: 63.74%). It is filed as functional. In general terms: Flow cytometry measures light scatter and fluorescence of single cells or particles in a stream.
The subject of data set [6] is Mus musculus. The data set is described as follows: Toxicity in human MCF7 cells xenografted in NIH-3 mouse assessed as changed in body weight at 8 mg/kg, po for 29 days relative to control. It is filed as organism-based. As to conditions: in vivo, 696 h. On the set-up: dose 8 mg/kg, route oral. In general terms: A xenograft is tissue or cells of one species grown in another, often human tumour cells in immunodeficient mice.

Data set [7] deals with Ribosomal protein S6 kinase beta-1 (Homo sapiens) (UniProt P23443). The data set is described as follows: Inhibition of p70S6K (unknown origin) at 10 uM. The essentials: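 Cell-free kinase profiling was run as a standard 33P-ATP-based in vitro kinase assay.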
In data set [8] the target is Focal adhesion kinase 1 (Homo sapiens) (UniProt Q05397). Nature of the data set: Inhibition of basal level FAK phosphorylation at Tyr397 in human MDA-MB-231 cells at 1 uM by ELISA. It is filed as cell-based.
Data set [9] deals with MCF7. Nature of the data set: Antiinvasion activity in human MCF7 cells assessed as inhibition of FBS-induced cell invaded to matrigel coated invasion chamber at 1 uM after 24 hrs by Transwell invasion assay. In kind it is functional, cell-based.
The subject of data set [10] is MDA-MB-231. Nature of the data set: Inhibition of CDC42 protein expression in human MDA-MB-231 cells at 1 uM after 24 hrs by ELISA. It is filed as functional, cell-based. The essentials: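 MDA-MB-231 cells treated at 1µM for 24 h. CDC42 protein measured with a G-LISA ELISA kit.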
Data set [11] relates to MCF7. The data set is described as follows: Inhibition of EGF expression in human MCF7 cells at 5 uM by ELISA. It is filed as functional, cell-based.
For data set [12], the system named is MCF7. The data set is described as follows: Inhibition of VEGF expression in human MCF7 cells at 5 uM by ELISA. In kind it is functional, cell-based.

The source made the active and inactive calls. The calls are words filed in the database; no cut-off is given here.

Sequence of Focal adhesion kinase 1 (Homo sapiens) (Q05397 2-1052 limits assumed): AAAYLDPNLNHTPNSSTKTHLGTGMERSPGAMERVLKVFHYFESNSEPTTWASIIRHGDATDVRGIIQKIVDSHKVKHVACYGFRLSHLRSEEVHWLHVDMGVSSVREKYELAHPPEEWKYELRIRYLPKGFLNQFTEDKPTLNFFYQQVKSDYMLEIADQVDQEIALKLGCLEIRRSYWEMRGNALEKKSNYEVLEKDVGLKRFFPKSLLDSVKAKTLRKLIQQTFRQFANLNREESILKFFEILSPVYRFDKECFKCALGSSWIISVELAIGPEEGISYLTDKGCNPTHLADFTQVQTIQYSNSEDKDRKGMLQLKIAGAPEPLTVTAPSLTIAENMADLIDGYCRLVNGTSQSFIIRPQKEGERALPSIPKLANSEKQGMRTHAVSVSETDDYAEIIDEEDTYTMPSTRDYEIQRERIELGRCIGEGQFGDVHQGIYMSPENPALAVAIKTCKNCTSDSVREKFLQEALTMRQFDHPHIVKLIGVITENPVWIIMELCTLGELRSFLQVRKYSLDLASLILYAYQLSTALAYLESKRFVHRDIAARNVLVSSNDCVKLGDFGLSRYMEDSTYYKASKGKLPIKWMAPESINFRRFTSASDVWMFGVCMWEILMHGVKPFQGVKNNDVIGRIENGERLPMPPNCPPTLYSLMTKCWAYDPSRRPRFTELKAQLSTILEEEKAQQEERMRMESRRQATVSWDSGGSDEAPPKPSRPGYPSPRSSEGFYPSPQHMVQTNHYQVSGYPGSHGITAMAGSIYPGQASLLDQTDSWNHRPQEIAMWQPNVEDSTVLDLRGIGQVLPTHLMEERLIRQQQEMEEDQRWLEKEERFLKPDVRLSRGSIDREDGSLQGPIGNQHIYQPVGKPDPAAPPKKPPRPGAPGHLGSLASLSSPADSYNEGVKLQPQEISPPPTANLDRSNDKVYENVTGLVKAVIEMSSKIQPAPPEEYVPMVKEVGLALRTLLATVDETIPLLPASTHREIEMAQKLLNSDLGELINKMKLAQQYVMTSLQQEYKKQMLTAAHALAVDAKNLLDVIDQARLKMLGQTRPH
Sequence of Ribosomal protein S6 kinase beta-1 (Homo sapiens) (P23443 whole entry, looked up): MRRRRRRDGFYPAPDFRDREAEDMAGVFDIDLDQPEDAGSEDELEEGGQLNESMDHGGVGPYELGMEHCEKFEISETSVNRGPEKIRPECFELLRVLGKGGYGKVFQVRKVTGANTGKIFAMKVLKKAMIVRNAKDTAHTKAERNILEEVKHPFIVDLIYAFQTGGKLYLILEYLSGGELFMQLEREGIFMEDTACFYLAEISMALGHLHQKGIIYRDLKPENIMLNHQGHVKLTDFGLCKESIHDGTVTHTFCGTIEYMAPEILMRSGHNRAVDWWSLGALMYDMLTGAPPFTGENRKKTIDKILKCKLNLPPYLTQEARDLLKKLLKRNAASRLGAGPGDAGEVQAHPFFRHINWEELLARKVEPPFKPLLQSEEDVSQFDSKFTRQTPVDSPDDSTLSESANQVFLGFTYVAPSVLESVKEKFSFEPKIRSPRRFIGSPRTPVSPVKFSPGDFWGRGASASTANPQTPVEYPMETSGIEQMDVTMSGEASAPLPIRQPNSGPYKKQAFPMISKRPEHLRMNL

As to `CCN(CC)CCO/N=C(\c1ccc(SC)cc1)c1cccc2ccccc12.O=C(O)C(=O)O`, the values for the EC50 in data set [1] and in [2] were 12 µM and 15.6 µM, respectively. Further, the IC50 in data set [3] is over 20 µM. The values for the Activity in data set [4], in [5] and in [6] were 13.88%, 91.17% and “Non-toxic”, respectively.

As to `CCN(CC)CCO/N=C(\c1ccc(SC)cc1)c1cccc2ccccc12`, the inhibition entry in data set [7] and in data set [12] was “inactive” throughout. Also, the inhibition result in data set [8], in data set [10] and in data set [11] was “Active” each time. Also, the result in data set [9] was Active.
